Experimental findings from ChEMBL document CHEMBL1275432, “Daptomycin is effective in treatment of experimental endocarditis due to methicillin-resistant and glycopeptide-intermediate Staphylococcus aureus” (Antimicrob Agents Chemother, 2008) are described below.

As usually defined, the MBC is the lowest tested concentration that kills the bacteria rather than only halting them. A word on the MIC: it is the smallest concentration in the dilution series that meets the test's criterion for growth inhibition. Read a low MIC as a more susceptible organism. A word on the Cmax: it is the peak of the concentration-time curve. The half-life is the time in which the quantity being followed falls by half. The term AUC denotes concentration integrated over time. Read a low AUC as low exposure.

In data set [1] the test system is Staphylococcus aureus. Briefly: Antimicrobial activity against glycopeptide-intermediate Staphylococcus aureus ATCC 700788 by microdilution method. It counts as functional. In a few lines: (§1)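 Broth microdilution MIC and MBC per CLSI in cation-adjusted Mueller-Hinton broth. For daptomycin, the broth was adjusted to 50 µg/ml calcium. S. aureus ATCC 29213 was the control strain.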
(Dilution methods test growth across graded concentrations, often in twofold steps.)

Data set [2] relates to Staphylococcus aureus. Briefly: Antimicrobial activity against methicillin-resistant Staphylococcus aureus by Etest. It counts as functional.
In data set [3] the test system is Staphylococcus aureus. Briefly: Antimicrobial activity against methicillin-resistant Staphylococcus aureus after 72 hrs by Etest. It counts as functional.
Data set [4] deals with Staphylococcus aureus. Nature of the data set: Bactericidal activity against methicillin-resistant Staphylococcus aureus 277 at 0.5 to 4 times MIC by time-kill experiment. It counts as functional, organism-based. In a few lines: (§2)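 Time-kill curves per CLSI, run in duplicate. Inoculum was 10^5 CFU/ml, with drug at 0.5–4× MIC. Viable counts were taken at 0, 4 and 24 h. Bactericidal was defined as a ≥3-log CFU reduction at 24 h versus the initial inoculum.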

The test system of data set [5] is Staphylococcus aureus. Briefly: Bactericidal activity against glycopeptide-intermediate Staphylococcus aureus ATCC 700788 at 0.5 to 4 times MIC by time-kill experiment. It counts as functional, organism-based. In a few lines: as §2
A short description of data set [6]: Cmax in human serum at 6 mg/kg, iv administered every 24 hrs. It counts as ADME, organism-based. Also noted: dose 6 mg/kg, route intravenous.
A short description of data set [7]: Terminal half-life in human serum at 6 mg/kg, iv administered every 24 hrs. It counts as ADME, organism-based. More on the design: dose 6 mg/kg, route intravenous.
Data set [8] can be described thus: AUC in human serum at 6 mg/kg, iv administered every 24 hrs. The data set is classed as ADME, organism-based. Also noted: dose 6 mg/kg, route intravenous.
The nature of data set [9]: Plasma protein binding in human serum at 6 mg/kg, iv administered every 24 hrs. The data set is classed as ADME, organism-based. More on the design: dose 6 mg/kg, route intravenous. The note with it: read-out: PPB (converted).
A short description of data set [10]: Plasma protein binding in New Zealand White rabbit plasma at 6 mg/kg, iv administered every 24 hrs. It counts as ADME, organism-based, Oryctolagus cuniculus. Also noted: dose 6 mg/kg, route intravenous. The note with it: read-out: PPB (converted).
The subject of data set [11] is Staphylococcus aureus. Briefly: Antimicrobial activity against methicillin-resistant Staphylococcus aureus 277 by microdilution method. The data set is classed as functional. In a few lines:
as §1

Data set [12] can be described thus: Cmin in New Zealand White rabbit infected with glycopeptide-intermediate Staphylococcus aureus after 24 hrs. It counts as ADME, organism-based, Oryctolagus cuniculus. As to conditions: in vivo, read-out: Cmin. In a few lines:
(§3)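 Trough serum concentrations were taken in rabbits with catheter-induced aortic valve endocarditis. Infection was 1 ml i.v. via the marginal ear vein: 7 × 10^5 CFU/ml for MRSA or 8 × 10^5 CFU/ml for GISA. Human-simulating pump infusion started 18 h after infection and ran 48 h. Daptomycin was assayed by M. luteus bioassay, vancomycin by immunoturbidimetry.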

Data set [13] deals with Staphylococcus aureus. Briefly: Bacteriostatic activity against methicillin-resistant Staphylococcus aureus 277 at 0.5 to 4 times MIC by time-kill experiment. It counts as functional, organism-based. In a few lines: as §2
Data set [14] relates to Staphylococcus aureus. Nature of the data set: Bacteriostatic activity against glycopeptide-intermediate Staphylococcus aureus ATCC 700788 at 0.5 to 4 times MIC by time-kill experiment. It counts as functional, organism-based. In a few lines:
as §2

Data set [15] can be described thus: Terminal half-life in human serum at 1 g, iv administered every 12 hrs. The data set is classed as ADME, organism-based.
A short description of data set [16]: Terminal half-life in New Zealand White rabbit at 1 g, iv administered every 12 hrs. It counts as ADME, organism-based, Oryctolagus cuniculus. As to conditions: in vivo. In a few lines: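 The vancomycin line simulated 1 g i.v. q 12 h (30 mg/kg/day in 2 doses). The daptomycin line simulated 6 mg/kg q 24 h. Parameters came from an open 2-compartment model. Daptomycin was measured by disk-plate bioassay with Micrococcus luteus ATCC 9341 (sensitivity 0.5 µg/ml). Vancomycin was measured by latex-boosted immunoturbidimetry (LOD 0.8 µg/ml).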

A short description of data set [17]: Plasma protein binding in New Zealand White rabbit plasma at 1 g, iv administered every 12 hrs. The data set is classed as ADME, organism-based, Oryctolagus cuniculus. The note with it: read-out: PPB (converted).
Data set [18] is described as follows: Cmin in New Zealand White rabbit infected with methicillin-resistant Staphylococcus aureus after 24 hrs. It counts as ADME, organism-based, Oryctolagus cuniculus. As to conditions: in vivo, read-out: Cmin. In a few lines:
as §3

Values after ≈ are worked out from the molar mass of the structure shown. Active and inactive are the calls of the source.

In the data set with Staphylococcus aureus [1], GENTAMICIN displayed an MBC of 128 µg/mL and an MIC of 0.25 µg/mL.

As for `CCCCCCCCCC(=O)N[C@@H](Cc1c[nH]c2ccccc12)C(=O)N[C@H](CC(N)=O)C(=O)N[C@@H](CC(=O)O)C(=O)N[C@@H]1C(=O)NCC(=O)N[C@@H](CCCN)C(=O)N[C@@H](CC(=O)O)C(=O)N[C@H](C)C(=O)N[C@@H](CC(=O)O)C(=O)NCC(=O)N[C@H](CO)C(=O)N[C@@H]([C@H](C)CC(=O)O)C(=O)N[C@@H](CC(=O)c2ccccc2N)C(=O)O[C@@H]1C`, the MIC against Staphylococcus aureus [2] worked out at 0.12 µg/mL (≈ 0.074 µM); against Staphylococcus aureus [3], 0.5 µg/mL (≈ 0.309 µM); against Staphylococcus aureus [11] it was 0.12 µg/mL (≈ 0.074 µM); with Staphylococcus aureus [1], 0.5 µg/mL (≈ 0.309 µM). The result with Staphylococcus aureus [4] and in the data set with Staphylococcus aureus [5] was Active. In [6], this compound registered a Cmax of 86000 ng/mL. The compound also showed a half-life in data set [7] of 9.5 h. In addition, the AUC at 24 h in data set [8] was determined as 974 µg·h/mL. Moreover, the fraction unbound at 24 h was 0.08 in data set [9] and 0.1 in data set [10]. This compound also had an MBC in the data set on Staphylococcus aureus [1] of 1 µg/mL (≈ 0.617 µM).

Consider `CN[C@H](CC(C)C)C(=O)N[C@H]1C(=O)N[C@@H](CC(N)=O)C(=O)N[C@H]2C(=O)N[C@H]3C(=O)N[C@H](C(=O)N[C@H](C(=O)O)c4cc(O)cc(O)c4-c4cc3ccc4O)[C@H](O)c3ccc(c(Cl)c3)Oc3cc2cc(c3O[C@@H]2O[C@H](CO)[C@@H](O)[C@H](O)[C@H]2O[C@H]2C[C@](C)(N)[C@H](O)[C@H](C)O2)Oc2ccc(cc2Cl)[C@H]1O` [VANCOMYCIN], for which the concentration at 24 h in data set [12] and in data set [18] was 20000 ng/mL throughout. In the data set on Staphylococcus aureus [3], the MIC amounted to 8 µg/mL (≈ 5.52 µM). The result in the data set on Staphylococcus aureus [13] and with Staphylococcus aureus [14] was Active. Besides, the half-life in data set [15] was 4.8 h; in data set [16], 1.3 h. For the same compound, the fraction unbound at 12 h in data set [17] was 0.35.
